Measured values of several laboratories.
Protocols differ between the studies behind these lines.
Target: Proto-oncogene tyrosine-protein kinase ROS (ROS1, Homo sapiens, UniProt P08922)

For CNC(=O)c1cc2c(Oc3ccc(NC(=O)C4(C(=O)Nc5ccc(F)cc5)CC4)cc3)ccnc2cc1OC, the inhibition was 89% (enzyme activity; inhibitor; radiometric; 1 µM).
With Cc1sc(C(=O)NC2COC2)cc1-n1cc(NC(=O)Nc2c(F)cccc2Cl)cn1 the remaining activity was 102% (enzyme activity; inhibitor; 10 µM).
The remaining binding of Cc1c[nH]c2nccc(Oc3c(F)cc(Nc4cc(Cl)nc(N)n4)cc3F)c12 is reported as 96% (cell-free assay; competition with immobilised ligand; 0.1 µM).
The remaining signal of C[S+]([O-])c1ccc(-c2nc(-c3ccncc3)c(-c3ccc(F)cc3)[nH]2)cc1 (stereo not drawn) is reported as 94.4% (cell-free assay; 0.5 µM).
O=C(N[C@H]1CCCCC/C=C\C2C[C@@]2(C(=O)O)NC(=O)[C@@H]2C[C@@H](Oc3ccncc3)CN2C1=O)OC1CCCC1 (stereo partly drawn) has a remaining binding of 92% (cell-free assay; competition with immobilised ligand; 1 µM).
C=CC(=O)Nc1cc(Nc2nccc(Nc3cc(Cl)c(F)cc3C(C)(C)O)n2)c(OC)cc1N1CC[C@@H](N(C)C)C1 has an inhibition of 51% (enzyme activity; inhibitor; 1 µM).
With COc1cc2c(Nc3ccc(Br)cc3F)ncnc2cc1OCC1CCN(C)CC1 the remaining signal was 76.5% (cell-free assay; 0.5 µM).
With Cc1ccc(C(=O)Nc2ccc(CN3CCN(C)CC3)c(C(F)(F)F)c2)cc1C#Cc1cnc2cccnn12 the remaining activity was 78% (enzyme activity; 23.5 nM).
COc1ccc(COc2ccc(Cc3cnc(N)nc3N)cc2OC)cc1 gave a remaining signal of 99.9% (cell-free assay; 0.5 µM).
With CO[C@@H](C)c1c(Nc2ccc([C@@H](N(C)C(=O)C3CCS(=O)(=O)CC3)C(F)(F)F)cc2)cnc2cc(Cl)nn12 the remaining binding was 82% (cell-free assay; competition with immobilised ligand; 1 µM).
Nc1ncnc2occ(-c3ccc(NC(=O)Nc4cc(C(F)(F)F)ccc4F)cc3)c12 gave a remaining signal of 4.9% (cell-free assay; 20 µM).
With CC(=O)N1CCC(c2ccc(C(=O)NC3=NCCN3)cc2C(F)(F)F)CC1 the remaining binding was 99% (cell-free assay; competition with immobilised ligand; 1 µM).
For COc1cc2ncnc(Nc3ccc(Oc4ccccc4)c(C)c3C)c2cc1OC, the inhibition was -2% (enzyme activity; inhibitor; 1 µM).
CCCOc1ccc(OC)c(F)c1C(=O)c1ccc(C(=O)N[C@@H]2CNC[C@H]2NC(=O)c2ccc3[nH]ncc3c2)cc1 gave a remaining activity of 105% (enzyme activity; inhibitor; 10 µM).
With COc1cc2nccc(Oc3ccc(NC(=O)c4c5n(n(-c6ccc(F)cc6)c4=O)CCCC5)cc3)c2cc1OC the inhibition was 26% (enzyme activity; inhibitor; 0.1 µM).
O=C1Nc2ccc(Cl)cc2C1=Cc1cc(Cl)c(O)c(Cl)c1 has a remaining signal of 89.7% (cell-free assay; 0.5 µM).
The remaining binding of CC(=O)c1c(NS(C)(=O)=O)c2cc(-c3ccc(Cl)cc3)c(-c3ccc(Cl)cc3Cl)nc2n(C)c1=O is reported as 100% (cell-free assay; competition with immobilised ligand; 1 µM).
CNCc1ccc(-c2cc(-c3nc(-c4ccc(S(=O)(=O)C(C)C)cc4)cnc3N)on2)cc1 gave an inhibition of 4% (enzyme activity; inhibitor; 2 µM).
With COc1cc(Cl)c(C(=O)N[C@@H](CN[C@H]2CC[C@@H](N)CC2)Cc2ccc(C#N)cc2)cc1-c1ccc(CN[C@H](C)c2ccc(C)cc2)o1 the remaining activity was 137% (enzyme activity; inhibitor; 1 µM).
The remaining binding of CNC(=O)Nc1ccc2c(c1)[C@@]1(CC2)OC(=O)N(CC(=O)N(Cc2ccc(F)cc2)[C@@H](C)C(F)(F)F)C1=O is reported as 87% (cell-free assay; competition with immobilised ligand; 1 µM).
CC(C)(O)[C@H]1CC[C@H](Nc2ccc3ncc(-c4cccc(C(F)(F)F)c4)n3n2)CC1 gave a remaining activity of 25.1% (enzyme activity; inhibitor; 1 µM).
With Cc1ccc(Nc2nccc(N(C)c3ccc4c(C)n(C)nc4c3)n2)cc1S(N)(=O)=O the inhibition was 13% (enzyme activity; inhibitor; 10 µM).
CC(C)(C)c1nc(-c2cccc(NS(=O)(=O)c3c(F)cccc3F)c2F)c(-c2ccnc(N)n2)s1 has a remaining activity of 96% (enzyme activity; inhibitor; radiometric; 1 µM).
For CC(=O)N1CCC(c2ccc(C(=O)NC(=N)N)cc2C(F)(F)F)CC1, the remaining binding was 100% (cell-free assay; competition with immobilised ligand; 1 µM).
Cc1cnc(NC2CCOCC2)nc1-n1cnc(C(=O)NC(CN)c2cc(F)cc(Cl)c2)c1 (stereo not drawn) has a remaining activity of 103% (enzyme activity; inhibitor; radiometric; 1 µM).
CCC(=O)N[C@@H]1CC[C@H](C(=O)N(C)c2ccc(-c3nc4ccccc4o3)cc2)C1 gave a remaining binding of 100% (cell-free assay; competition with immobilised ligand; 1 µM).
CCN(CC)CCNC(=O)c1c(C)[nH]c(/C=C2\C(=O)Nc3ccc(F)cc32)c1C has an inhibition of 35% (enzyme activity; inhibitor; 10 µM).
